Data set [1] relates to proteinase K. Kind of data set: in vitro. In kind it is in vitro ADME. The note with it: isolated enzyme proteinase k.
The target of another data set is designed protein gp41-5. Kind of data set: competition fluorescence polarization. The note with it: read-out: Ki for binding to gp41-5; competition FP assay. Also on record: species or system HIV. In outline:
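Competition fluorescence polarization binding of test compound to a designed gp41-5 construct made of three NHR segments and two CHR segments joined by flexible loops. Ki reported.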
In general terms: Fluorescence polarisation rises when a labelled molecule tumbles more slowly, as on binding a larger partner.

The next data set relates to HIV-1 DJ258. The data set is classed as cell-based.
Data set [2] addresses proteinase K (Parengyodontium album, UniProt P06873). The note with it: in vitro, ref 3a; cited from earlier work.
The test system of another data set is HIV-1 CC 7/86. The data set is classed as cell-based.
For the next data set, the system named is HIV-1 JRFL. The data set is classed as cell-based.
The next data set relates to HIV-1 UG270. The data set is classed as cell-based.
Data set [3] addresses gp41-derived NHR peptide N36 (Human immunodeficiency virus type 1 group M subtype B, UniProt P04578). In kind it is physicochemical, HIV. To be noted: variable-temperature CD; co-assembly with NHR peptide N36.

The values below come from publication PMC3377471 (Journal of the American Chemical Society, 2012).

*1 amine or outer side, *2 acyl side, *3 side chain or, on linkers, in order; H or OH if unused. Where a SMILES comes first, the peptide text is derived from it. [ ]: non-standard residue; d: D form. X1 = O=C([C@H]1CCC[C@@H]1N[*:1])[*:2]; X2 = O=C([C@H]1CNC[C@@H]1N[*:1])[*:2]; β3hR = N=C(N)NCCC[C@H](N)CC(=O)O; β3hT = C[C@@H](O)[C@H](N)CC(=O)O; β3hE = N[C@@H](CCC(=O)O)CC(=O)O

As a reminder, the half-life is the time needed for the level to fall by half in the phase considered. High values mean slow loss, low ones fast loss. As a reminder, the Ki is the equilibrium dissociation constant of an inhibitor or competing ligand from its target. For orientation: IC50 means the concentration that inhibits the measured activity by half.

proteinase K (Parengyodontium album, UniProt P06873), sequence (P06873 106-384): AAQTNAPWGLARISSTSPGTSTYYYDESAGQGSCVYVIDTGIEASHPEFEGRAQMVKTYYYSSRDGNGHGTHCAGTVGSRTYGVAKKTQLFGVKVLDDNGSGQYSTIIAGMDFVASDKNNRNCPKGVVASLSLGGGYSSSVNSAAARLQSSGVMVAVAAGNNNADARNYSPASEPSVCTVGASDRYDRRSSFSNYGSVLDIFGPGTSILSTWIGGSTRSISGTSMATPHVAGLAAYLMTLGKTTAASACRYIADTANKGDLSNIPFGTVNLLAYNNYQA
gp41-derived NHR peptide N36, sequence (P04578 546-581 limits assumed): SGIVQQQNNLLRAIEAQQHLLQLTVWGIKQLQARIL

`CC[C@H](C)[C@H](NC(=O)[C@H](C)NC(=O)C[C@H](CCCNC(=N)N)NC(=O)[C@H](CC(=O)O)NC(=O)[C@H](Cc1c[nH]c2ccccc12)NC(=O)C[C@H](C)NC(=O)[C@H](CCC(=O)O)NC(=O)[C@H](Cc1c[nH]c2ccccc12)NC(=O)[C@@H](NC(=O)C[C@@H](NC(C)=O)[C@@H](C)O)[C@@H](C)O)C(=O)N[C@@H](C)C(=O)N[C@@H](CCC(=O)O)CC(=O)N[C@@H](Cc1ccc(O)cc1)C(=O)N[C@@H](C)C(=O)N[C@@H](C)CC(=O)N[C@@H](CCCNC(=N)N)C(=O)N[C@H](C(=O)N[C@@H](CCC(=O)O)C(=O)N[C@@H](C)CC(=O)N[C@@H](CC(C)C)C(=O)N[C@H](C(=O)N[C@@H](CCCNC(=N)N)CC(=O)N[C@@H](C)C(=O)N[C@@H](C)C(=O)N[C@@H](CCC(N)=O)C(=O)N[C@@H](CCC(=O)O)CC(=O)N[C@@H](CCC(N)=O)C(=O)N[C@@H](CCC(N)=O)C(=O)N[C@@H](CCC(=O)O)CC(=O)N[C@@H](CCCCN)C(=O)N[C@@H](CC(N)=O)C(=O)N[C@@H](CCC(=O)O)C(=O)N[C@@H](C)CC(=O)N[C@@H](C)C(=O)N[C@@H](CC(C)C)C(=O)N[C@@H](CCCNC(=N)N)CC(=O)N[C@@H](CCC(=O)O)C(=O)N[C@@H](CC(C)C)C(N)=O)[C@@H](C)CC)[C@@H](C)CC` [1α/β] had a half-life in the data set on proteinase K [1] of 4 min. The inhibition constant (Ki) on designed protein gp41-5 was 3.8 µM.
`CC[C@H](C)[C@H](NC(=O)[C@H](C)NC(=O)[C@H]1CNC[C@@H]1NC(=O)[C@H](CC(=O)O)NC(=O)[C@H](Cc1c[nH]c2ccccc12)NC(=O)[C@H]1CCC[C@@H]1NC(=O)[C@H](CCC(=O)O)NC(=O)[C@H](Cc1c[nH]c2ccccc12)NC(=O)[C@@H](NC(=O)C[C@@H](NC(C)=O)[C@@H](C)O)[C@@H](C)O)C(=O)N[C@@H](C)C(=O)N[C@@H](CCC(=O)O)CC(=O)N[C@@H](Cc1ccc(O)cc1)C(=O)N[C@@H](C)C(=O)N[C@H]1CCC[C@@H]1C(=O)N[C@@H](CCCNC(=N)N)C(=O)N[C@H](C(=O)N[C@@H](CCC(=O)O)C(=O)N[C@H]1CCC[C@@H]1C(=O)N[C@@H](CC(C)C)C(=O)N[C@H](C(=O)N[C@H]1CNC[C@@H]1C(=O)N[C@@H](C)C(=O)N[C@@H](C)C(=O)N[C@@H](CCC(N)=O)C(=O)N[C@@H](CCC(=O)O)CC(=O)N[C@@H](CCC(N)=O)C(=O)N[C@@H](CCC(N)=O)C(=O)N[C@@H](CCC(=O)O)CC(=O)N[C@@H](CCCCN)C(=O)N[C@@H](CC(N)=O)C(=O)N[C@@H](CCC(=O)O)C(=O)N[C@H]1CCC[C@@H]1C(=O)N[C@@H](C)C(=O)N[C@@H](CC(C)C)C(=O)N[C@H]1CNC[C@@H]1C(=O)N[C@@H](CCC(=O)O)C(=O)N[C@@H](CC(C)C)C(N)=O)[C@@H](C)CC)[C@@H](C)CC` [2α/β] (Ac-[β3hT]TWE[X1]WD[X2]AIA[β3hE]YA[X1]RIE[X1]LI[X2]AAQ[β3hE]QQ[β3hE]KNE[X1]AL[X2]EL-NH2; N-terminus and C-terminus assumed): the IC50 is 0.042 µM in the data set on HIV-1 DJ258, 0.047 µM in the data set with HIV-1 CC 7/86, 0.131 µM in the data set on HIV-1 JRFL and 0.039 µM in the data set with HIV-1 UG270. Further, the “resistance to degradation by proteinase K relative to α-peptide T-2635” value at proteinase K [2] was ~ 300 fold.
As to `CC[C@H](C)[C@H](NC(=O)[C@H](C)NC(=O)C[C@H](CCCNC(=N)N)NC(=O)[C@H](CC(=O)O)NC(=O)[C@H](Cc1c[nH]c2ccccc12)NC(=O)C[C@H](CCC(=O)O)NC(=O)[C@H](CCC(=O)O)NC(=O)[C@H](Cc1c[nH]c2ccccc12)NC(=O)[C@@H](NC(=O)C[C@H](CCCNC(=N)N)NC(C)=O)[C@@H](C)O)C(=O)N[C@@H](C)C(=O)N[C@@H](CCC(=O)O)CC(=O)N[C@@H](Cc1ccc(O)cc1)C(=O)N[C@@H](C)C(=O)N[C@@H](CCCNC(=N)N)CC(=O)N[C@@H](CCCNC(=N)N)C(=O)N[C@H](C(=O)N[C@@H](CCC(=O)O)C(=O)N[C@@H](CCC(=O)O)CC(=O)N[C@@H](CC(C)C)C(=O)N[C@H](C(=O)N[C@@H](CCCNC(=N)N)CC(=O)N[C@@H](C)C(=O)N[C@@H](C)C(=O)N[C@@H](CCC(N)=O)C(=O)N[C@@H](CCC(=O)O)CC(=O)N[C@@H](CCC(N)=O)C(=O)N[C@@H](CCC(N)=O)C(=O)N[C@@H](CCCNC(=N)N)CC(=O)N[C@@H](CCCCN)C(=O)N[C@@H](CC(N)=O)C(=O)N[C@@H](CCC(=O)O)C(=O)N[C@@H](CCC(=O)O)CC(=O)N[C@@H](C)C(=O)N[C@@H](CC(C)C)C(=O)N[C@@H](CCCNC(=N)N)CC(=O)N[C@@H](CCC(=O)O)C(=O)N[C@@H](CC(C)C)C(N)=O)[C@@H](C)CC)[C@@H](C)CC` [4α/β] (Ac-[β3hR]TWE[β3hE]WD[β3hR]AIA[β3hE]YA[β3hR]RIE[β3hE]LI[β3hR]AAQ[β3hE]QQ[β3hR]KNE[β3hE]AL[β3hR]EL-NH2; N-terminus and C-terminus assumed), the IC50 in the data set on HIV-1 DJ258 was determined as 0.078 µM; in the data set with HIV-1 CC 7/86, 0.049 µM; with HIV-1 JRFL, 0.153 µM; in the data set with HIV-1 UG270 it was 0.056 µM. For the same compound, the half-life with proteinase K [1] is 3.5 min. For the same compound, the Ki at designed protein gp41-5 turned out to be 0.011 µM.
Regarding “Ac-RTWEEWDRAIAEYARRIEELIRAAQEQQRKNEEALREL-NH2 (N-terminus and C-terminus assumed) [3α]”, the “apparent Tm of helix-bundle with N36” value in data set [3] came to 91 °C. Further, the Ki at designed protein gp41-5 is less than 0.0002 µM.
Regarding Enfuvirtide, the IC50 is 0.2 µM in the data set with HIV-1 DJ258, 0.14 µM in the data set on HIV-1 CC 7/86, 0.18 µM in the data set on HIV-1 JRFL and 0.11 µM in the data set on HIV-1 UG270.
